Results reported in ChEMBL document CHEMBL2169849, “Identification of antischistosomal leads by evaluating bridged 1,2,4,5-tetraoxanes, alphaperoxides, and tricyclic monoperoxides” (J Med Chem, 2012).

Legend:
Schistosoma mansoni [1] = test: Antischistosomal activity against Schistosoma mansoni NTS incubated for 72 hrs; format: functional, organism-based
Procedure, shortened: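 NTS from mechanically transformed cercariae (Liberian strain), 100 per well in Medium 199 + 5% iFCS, penicillin/streptomycin, preincubated 12–24 h at 37°C, 5% CO2. Exposed to 0.37–90 μg/ml (threefold steps) for 72 h. Scored microscopically on a viability scale (death, motility, morphology). DMSO control; duplicates, at least three experiments; IC50 from viability scores.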

Schistosoma mansoni [2] = test: Antischistosomal activity against adult Schistosoma mansoni schistosomes incubated for 72 hrs; format: functional, organism-based
L6 = test: Cytotoxicity against rat L6 cells incubated for […] hrs by Alamar blue assay; format: cell-based
[3] = Selectivity index, ratio of IC50 for rat L6 cells to IC50 for adult Schistosoma mansoni schistosomes
Procedure, shortened: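 Ratio of L6 IC50 to adult S. mansoni IC50, both from the assays above.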

Schistosoma mansoni [4] = test: Antischistosomal activity against adult Schistosoma mansoni infected NMRI mouse adult infection model assessed as reduction in total worm burden at 400 mg/kg administered as single dose starting from 49 days post infection; format: functional; design: scale not given: the % may be the effect or the level left
Procedure, shortened: (§1)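 Mice infected subcutaneously with ~100 S. mansoni cercariae (Liberian strain). At day 49 post infection, groups of 4 NMRI mice received a single oral 400 mg/kg dose; 8–10 untreated controls. Total and female worm burden reductions calculated against untreated controls.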

Schistosoma mansoni [5] = test: Antischistosomal activity against adult Schistosoma mansoni infected NMRI mouse adult infection model assessed as reduction in female worm burden at 400 mg/kg administered as single dose starting from 49 days post infection; format: functional; design: scale not given: the % may be the effect or the level left; procedure, shortened: as §1
Schistosoma mansoni [6] = test: Antischistosomal activity against adult Schistosoma mansoni schistosomes incubated for 72 hrs in presence of 120 uM Fe(3)-hemin; format: functional, organism-based
Procedure, shortened: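 Adult worm motility assay in RPMI 1640 + 5% iFCS at 1.1–30 μg/ml. Fe(III)-hemin held at 120 μM final throughout exposure; hemin stock 1.5 mM in dilute NaOH/PBS pH 7.4. Motility scored, IC50 determined at 72 h. At least three experiments.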

HeLa = test: Cytotoxicity against human HeLa cells incubated for 48 hrs by resazurin dye reduction assay; format: cell-based
MRC5 = test: Cytotoxicity against human MRC5 cells incubated for 48 hrs by resazurin dye reduction assay; format: cell-based; conditions: MRC5, 48 h
[7] = Selectivity index, ratio of IC50 for human MRC5 cells to IC50 for human HeLa cells; format: cell-based; conditions: MRC5 cells versus HeLa cells, read-out: Ratio IC50
Schistosoma mansoni [8] = test: Antischistosomal activity against adult Schistosoma mansoni infected NMRI mouse juvenile infection model assessed as reduction in total worm burden at 400 mg/kg administered as single dose starting from 21 days post infection; format: functional; design: scale not given: the % may be the effect or the level left
Procedure, shortened: (§2)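 Juvenile model: NMRI mice infected with ~100 cercariae were given a single oral 400 mg/kg dose on day 21 post infection. Dissected four weeks after treatment, worms sexed and counted. Total and female burden reductions calculated against untreated controls.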

Schistosoma mansoni [9] = test: Antischistosomal activity against adult Schistosoma mansoni infected NMRI mouse juvenile infection model assessed as reduction in female worm burden at 400 mg/kg administered as single dose starting from 21 days post infection; format: functional; design: scale not given: the % may be the effect or the level left; procedure, shortened: as §2

| SMILES | IC50 (Schistosoma mansoni [1]) | IC50 (Schistosoma mansoni [2]) | other results |
| --- | --- | --- | --- |
| C[C@]12OO[C@](C)(OO1)C2CCC(=O)N1CCCCCC1 (some centres undefined) | 5.5 µM | 50.1 µM |  |
| C[C@]12OO[C@](C)(OO1)C2CCC(=O)NCCc1ccccc1 (some centres undefined) | 6.1 µM | 65.6 µM |  |
| C[C@]12OO[C@](C)(OO1)C2CCC(=O)N1CCCCC1 (some centres undefined) | 6.6 µM | > 111 µM |  |
| CC(c1ccc2ccccc2c1)C1[C@]2(C)OO[C@@]1(C)OO2 (some centres undefined) | 7.1 µM | 35.5 µM |  |
| C[C@]12OO[C@](C)(OO1)C2CCC(=O)NC1CCCCC1 (some centres undefined) | 8.9 µM | 66.6 µM |  |
| C[C@]12OO[C@](C)(OO1)C2CCC(=O)N1CCOCC1 (some centres undefined) | 10.7 µM | 36.9 µM |  |
| C[C@]12OO[C@](C)(OO1)C2CCC(=O)NCc1ccccc1 (some centres undefined) | 10.9 µM | > 102 µM |  |
| CCOC(=O)CNC(=O)CCC1[C@]2(C)OO[C@@]1(C)OO2 (some centres undefined) | 11.7 µM | > 104 µM |  |
| C[C@]12OO[C@](C)(OO1)C2CCC(=O)N1CCCC1 (some centres undefined) | 13.9 µM | > 117 µM |  |
| CC(C)NC(=O)CCC1[C@]2(C)OO[C@@]1(C)OO2 (some centres undefined) | 25.6 µM |  |  |
| CC12CCC3[C@@](C)(OO[C@]3(c3ccc(Br)cc3)O1)O2 | 1.7 µM | 8.7 µM | IC50 (L6): 8.2 µM; Ratio IC50 [3]: 0.9; Activity (Schistosoma mansoni [4]): 31.3%; Activity (Schistosoma mansoni [5]): 36.4% |
| CCOC(=O)CCC12CCC3(C)O[C@]1(C)OO[C@]2(C)O3 | 3.5 µM | > 105 µM | IC50 (Schistosoma mansoni [6]): 92.2 µM |
| Cc1ccc(CC23CCC4(C)O[C@]2(C)OO[C@]3(C)O4)cc1 | 4.5 µM | > 103 µM | IC50 (Schistosoma mansoni [6]): 13.4 µM; IC50 (L6): > 103 µM; Ratio IC50 [3]: >7.7; Activity (Schistosoma mansoni [4]): 0%; Activity (Schistosoma mansoni [5]): 0% |
| C#CCC12CCC3(C)O[C@]1(C)OO[C@]2(C)O3 | 8.1 µM | 82.4 µM |  |
| CC12CCC3(Cc4ccc([N+](=O)[O-])cc4)[C@@](C)(OO[C@]3(C)O1)O2 | 9 µM | 12.2 µM | IC50 (L6): > 93 µM; Ratio IC50 [3]: >7.6; Activity (Schistosoma mansoni [4]): 4.7%; Activity (Schistosoma mansoni [5]): 9.6% |
| CC12CCC3[C@@](C)(OO[C@]3(C)O1)O2 | 9 µM | 19.2 µM |  |
| CC12CCC3[C@@](C)(OO[C@]3(c3ccccc3)O1)O2 | 9.3 µM | 7.7 µM | IC50 (L6): 10.3 µM; Ratio IC50 [3]: 1.3; Activity (Schistosoma mansoni [4]): 6.5%; Activity (Schistosoma mansoni [5]): 15.2% |
| CC12CCC3(Cc4ccccc4)[C@@](C)(OO[C@]3(C)O1)O2 | 13.4 µM | > 109 µM |  |
| COc1ccc([C@]23OO[C@@]4(C)OC(C)(CCC42)O3)cc1 | 14.4 µM | 11.7 µM | IC50 (L6): 58.3 µM; Ratio IC50 [3]: 4.9; IC50 (HeLa): 6 µM; IC50 (MRC5): 12.4 µM; selectivity ratio [7]: 2; Activity (Schistosoma mansoni [4]): 82.8%; Activity (Schistosoma mansoni [5]): 82.9%; Activity (Schistosoma mansoni [8]): 18.9%; Activity (Schistosoma mansoni [9]): 27.3% |
| C=CCC12CCC3(C)O[C@]1(C)OO[C@]2(C)O3 | 15.6 µM |  |  |
| CC12CCC3[C@@](C)(OO[C@]3(c3ccc(Cl)cc3)O1)O2 | 16 µM |  |  |
| CCCCC12CCC3(C)O[C@]1(C)OO[C@]2(C)O3 | 22.3 µM |  |  |
| CC12CCC3(CC4CO4)[C@@](C)(OO[C@]3(C)O1)O2 (some centres undefined) | 22.5 µM |  |  |
| Cc1ccc([C@]23OO[C@@]4(C)OC(C)(CCC42)O3)cc1 | 45.3 µM |  |  |
| CC12CCC3(C)[C@@](C)(OO[C@]3(C)O1)O2 | 180 µM |  |  |
| CC12CCC3(CCC(=O)NC45CC6CC(CC(C6)C4)C5)[C@@](C)(OO[C@]3(C)O1)O2 | 213 µM |  |  |
| CC12CCC3(CCC(=O)N4CCOCC4)[C@@](C)(OO[C@]3(C)O1)O2 | > 287 µM |  |  |

| SMILES | IC50 (Schistosoma mansoni [1]) | IC50 (Schistosoma mansoni [2]) | other results |
| --- | --- | --- | --- |
| CC12CCC3(CCC(=O)O)[C@@](C)(OO[C@]3(C)O1)O2 | > 348 µM |  |  |
| CC12CCC3(CCC#N)[C@@](C)(OO[C@]3(C)O1)O2 | > 376 µM |  |  |
| C1COC(OOC23CC4CC(CC(C4)C2)C3)C1 (centres undefined) | > 126 µM |  |  |
| CCOC(=O)CCC(OOC(C)(C)C)(C(C)=O)C(C)=O | > 104 µM |  |  |
| CC(=O)C(C)(OOC(C)(C)C)C(C)=O | > 795 µM |  |  |
| CCOC(=O)C(Cc1ccccc1)(OOC(C)(C)C)C(C)=O (centres undefined) | 15.1 µM |  |  |
| CCCCC(OOC(C)(C)C)(C(C)=O)C(=O)OCC (centres undefined) | 26.5 µM |  |  |
| CCOC(=O)C(CCC#N)(OOC(C)(C)C)C(C)=O (centres undefined) | > 111 µM |  |  |
| CCOC(=O)C(Cc1ccccc1)(OOC(C)(C)C)C(=O)OCC | 14.6 µM | 59.1 µM |  |
| CCOC(=O)C(C#N)(Cc1ccc(Cl)cc1)OOC(C)(C)C (centres undefined) | 9 µM | > 127 µM |  |
| CCOC(=O)C(C#N)(CC(C)=O)OOC(C)(C)C (centres undefined) | 37.8 µM |  |  |
| C=CCC(C#N)(OOC(C)(C)C)C(=O)OCC (centres undefined) | 43.2 µM |  |  |
| CCOC(=O)C(C#N)(Cc1ccccc1)OOC(C)(C)C (centres undefined) | 67.7 µM |  |  |
| CC(C)(C)OOC(C#N)(C#N)Cc1ccc(Cl)cc1 | 3.9 µM | 19.3 µM | IC50 (Schistosoma mansoni [6]): 17.9 µM |
| CC(C)(C)OOC(C#N)(C#N)Cc1ccccc1 | 5 µM | 14.7 µM | IC50 (L6): 99 µM; Ratio IC50 [3]: 6.4; Activity (Schistosoma mansoni [4]): 0%; Activity (Schistosoma mansoni [5]): 0% |
| COc1ccc(CC(C#N)(C#N)OOC(C)(C)C)cc1 | 8 µM | 40.6 µM |  |
| CC(C)(C)OOC(C#N)(C#N)C1CCCC1 | 10.7 µM | 123 µM |  |
| CCOC(=O)CC(C)C(C#N)(C#N)OOC(C)(C)C (centres undefined) | 157 µM |  |  |
| CC(C)C(C#N)(C#N)OOC(C)(C)C | 293 µM |  |  |
| CC(c1ccc(Cl)cc1)C1[C@]2(C)OO[C@@]1(C)OO2 (some centres undefined) | 0.4 µM | 35.5 µM | IC50 (Schistosoma mansoni [6]): 25.3 µM |
| Cc1ccc(C(C)C2[C@]3(C)OO[C@@]2(C)OO3)cc1 (some centres undefined) | 0.6 µM | 30.9 µM | IC50 (Schistosoma mansoni [6]): 41.2 µM |
| C[C@]12OO[C@](C)(OO1)C2CCC(=O)NC12CC3CC(CC(C3)C1)C2 (some centres undefined) | 0.8 µM | 33.3 µM | IC50 (Schistosoma mansoni [6]): 39.3 µM |
| CC(c1ccc(Br)cc1)C1[C@]2(C)OO[C@@]1(C)OO2 (some centres undefined) | 1 µM | 33.6 µM | IC50 (Schistosoma mansoni [6]): 47.7 µM |
| CC(c1ccccc1)C1[C@]2(C)OO[C@@]1(C)OO2 (some centres undefined) | 1.1 µM | 18.8 µM | IC50 (Schistosoma mansoni [6]): 12.9 µM; IC50 (L6): 2.2 µM; Ratio IC50 [3]: 0.1; Activity (Schistosoma mansoni [4]): 5%; Activity (Schistosoma mansoni [5]): 4.6% |
| Cc1ccc(CC2[C@]3(C)OO[C@@]2(C)OO3)cc1 (some centres undefined) | 1.2 µM | 40 µM | IC50 (Schistosoma mansoni [6]): > 127 µM |
| C[C@H]1[C@H](OC(=O)CCC(=O)O)O[C@@H]2O[C@@]3(C)CC[C@H]4[C@H](C)CC[C@@H]1[C@@]24OO3 [ARTESUNATE] | 4.97 µM | 38.7 µM | IC50 (Schistosoma mansoni [6]): 38.7 µM; IC50 (L6): 1.5 µM; Ratio IC50 [3]: 0.04; IC50 (HeLa): 3.2 µM; IC50 (MRC5): 6.8 µM; selectivity ratio [7]: 2 |
| O=C(C1CCCCC1)N1CC(=O)N2CCc3ccccc3C2C1 (centres undefined) [PRAZIQUANTEL] | 2.2 µM |  | IC50 (L6): > 96 µM |
